Data reported in paper PMC12316622 (EJNMMI Research, 2025).
Where a name gives a salt, the structure may show the parent alone.

Tests used:
PC-3 cells = test: IC50 determination, SRB cell density assay, PC-3; assay type: cell-based; conditions: Homo sapiens
Outline: (§1)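 Cells were seeded in 96-well plates (PC-3 at 3 × 10³, T47D at 5 × 10³) and left overnight. They were exposed 72 h at 37 °C to increasing test compound concentrations with DMSO vehicle, washed, then regrown 48 h in fresh medium. Readout was by SRB: TCA fixation overnight, 0.5% SRB for 20 min, acetic acid washes, dye dissolved in 10 mM Tris, OD at 560 nm. Density was taken relative to untreated cells (100%). Runs were in triplicate, and IC50 came from a four-parameter nonlinear fit.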

T47D cells [1] = test: IC50 determination, SRB cell density assay, T47D; assay type: cell-based; conditions: Homo sapiens
Outline: as §1

[2] = tested on: GRPR mRNA in PC-3 xenografts; test: Ex-vivo GRPR mRNA expression in PC-3 xenografts; design: species or system NMRI-Foxn1 nu/nu mice; conditions: PC-3 xenografts after third cycle of DTX 5 mg/kg; RT-qPCR
Outline: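 PC-3 xenografts came from male nude mice given taxane 5 mg/kg or placebo (polysorbate-80 1:1 in 5% glucose) weekly for 3 weeks, N = 4. After the final SPECT/CT scan, each tumor was halved. One half was processed for GRPR mRNA by RT-qPCR and compared with placebo.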

[3] = tested on: GRPR mRNA in T47D xenografts; test: Ex-vivo GRPR mRNA expression in T47D xenografts; design: species or system NMRI-Foxn1 nu/nu mice; conditions: T47D tumors from DXR-treated animals (5 mg/kg, 2 cycles); RT-qPCR
Outline: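 T47D xenografts came from estradiol-supplemented female nude mice given anthracycline 5 mg/kg or placebo weekly for 2 weeks. After the last SPECT/CT scan, each tumor was halved. One half was used for GRPR mRNA by RT-qPCR against placebo.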

T47D cells [4] = test: Sensitivity to GRPR-mediated radionuclide therapy, T47D; assay type: cell-based, human; conditions: 50 MBq, 1 h, SRB after 6 days
Outline: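 T47D cells were pretreated 72 h with anthracycline or vehicle (0.4% DMSO), then regrown 24 h. Next, 3 × 10⁶ cells were seeded in T25 flasks and the following day exposed 1 h at 37 °C to 50 MBq/ml ¹⁷⁷Lu-labelled GRPR tracer, [¹⁷⁷Lu]Lu-DTPA (specificity control) or medium. Cells were scraped and re-seeded at 4 × 10³ per well, grown 6 days, then read by SRB. Density was taken versus medium-treated cells within each pretreatment group, from three independent experiments in triplicate.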

SMILES	IC50 (PC-3 cells) [nM]	IC50 (T47D cells [1]) [nM]	GRPR mRNA levels in xenografts versus placebo [2]	GRPR mRNA expression in xenografts versus placebo [3]	Cell density relative to medium-treated cells (T47D cells [4]; DXR-pretreated T47D cells)	Cell density relative to medium-treated cells (T47D cells [4]; vehicle and DXR pretreated T47D cells)
CC(=O)O[C@@]12CO[C@@H]1C[C@H](O)[C@@]1(C)C(=O)[C@H](O)C3=C(C)[C@@H](OC(=O)[C@H](O)[C@@H](NC(=O)OC(C)(C)C)c4ccccc4)C[C@@](O)([C@@H](OC(=O)c4ccccc4)[C@H]21)C3(C)C [DTX, anhydrous docetaxel]	14.1 ± 3.72	0.94 ± 0.39	similar			
COc1cccc2c1C(=O)c1c(O)c3c(c(O)c1C2=O)C[C@@](O)(C(=O)CO)C[C@@H]3O[C@H]1C[C@H](N)[C@H](O)[C@H](C)O1 [DXR, doxorubicin hydrochloride]		22.3 ± 7.04		increased GRPR mRNA expression		
O=C([O-])CN(CCN(CC(=O)[O-])CC(=O)[O-])CCN(CC(=O)[O-])CC(=O)[O-].[177Lu+3] [[^177Lu]Lu-DTPA]					slightly higher compared to the other conditions	no effect was observed
